# Source: ChEMBL document CHEMBL4145559 (ACS Med Chem Lett, 2018)
# Activity calls are given as the source filed them. The calls are words filed in the database; no cut-off is given here.
# Experiments:
# [1] = tested on: Yersinia pestis; assay: Antimicrobial activity against Yersinia pestis KIM6+; format: functional
# [2] = Inhibition of Escherichia coli type 1 signal peptidase using peptide substrate after 30 mins by fluorescence assay
# In short: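 Purified E. coli SPase was assayed with the internally quenched fluorogenic peptide (Dabcyl)-AGHDAHA↓SET-(EDANS), with cleavage at the arrow separating the EDANS donor from the Dabcyl acceptor. IC50 was taken as the half-maximal inhibitory concentration.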
# [3] = tested on: HEK293; assay: Cytotoxicity against HEK293 cells up to 128 ug/ml after 24 hrs by resazurin dye based fluorescence assay; format: cell-based; details: human, hek293, 24 h
# [4] = tested on: Staphylococcus epidermidis; assay: Antimicrobial activity against Staphylococcus epidermidis RP26A; format: functional
# In short: (§1)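 MICs determined by the standard CLSI broth microdilution method on intact bacteria (E. coli MG1655; S. epidermidis RP26A).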
# [5] = tested on: Escherichia coli; assay: Antimicrobial activity against Escherichia coli MG1655 by broth micro dilution method; format: functional, organism-based; details: K-12 substr. MG1655; in short: as §1
Structure (SMILES),MIC [1] [µg/mL],IC50 [2] [µg/mL],Activity [3],MIC [4] [µg/mL],Activity [5]
C[C@@H](O)[C@H]1C(=O)N2C(C(=O)O)=C(SCCN)S[C@H]12,16,0.63,Non-Toxic,16,
C[C@@H](O)[C@H]1C(=O)N2C(C(=O)O)=C(S[C@@H]3CN[C@H](C(=O)N(C)C)C3)S[C@H]12,64,1.22,,32,
C[C@@H](O)[C@H]1C(=O)N2C(C(=O)O)=C(S[C@@H]3CCNC3)S[C@H]12,16,1.75,Non-Toxic,4,
C[C@@H](O)[C@H]1C(=O)N2C(C(=O)O)=CS[C@H]12,128,2.99,,128,inactive
CNCCSC1=C(C(=O)O)N2C(=O)[C@H]([C@@H](C)O)[C@H]2S1,> 128,6.37,,> 128,
C[C@@H](O)[C@H]1C(=O)N2C(C(=O)O)=C(SCCO)S[C@H]12,32,1.49,Non-Toxic,8,
C[C@@H](O)[C@H]1C(=O)N2C(C(=O)O)=C(SCCNC=N)S[C@H]12,16,1.04,Non-Toxic,8,
C[C@@H](O)[C@H]1C(=O)N2C(C(=O)O)=C(S[C@@H]3CC[S+]([O-])C3)S[C@H]12 (stereo not given in full),,1.16,,16,
C[C@@H](O)[C@H]1C(=O)N2C(C(=O)O)=C(SCCOC(N)=O)S[C@H]12 [Sch-34343],16,0.96,,4,
C[C@@H](O)[C@H]1C(=O)N2C(C(=O)O)=C(CCc3ccccn3)S[C@H]12,32,1.31,,16,
C[C@@H](O)[C@H]1C(=O)N2C(C(=O)O)=C(S[C@H]3CCNC3)S[C@H]12,8,0.8,,8,
C[C@@H](O)[C@H]1C(=O)N2C(C(=O)O)=C(SCCN(C)C)S[C@H]12,> 128,3.95,,> 128,
